Experimental data: ChEMBL document CHEMBL1149184, “Development of a new type of allosteric modulator of muscarinic receptors: hybrids of the antagonist AF-DX 384 and the hexamethonio derivative W84” (J Med Chem, 2004)

How the values were obtained:
[1] = test system: Muscarinic acetylcholine receptor M2 (Cavia porcellus); experiment: Palpha towards Muscarinic acetylcholine receptor M2 in guinea pig using [3H]NMS as a radioligand
[2] = test system: Muscarinic acetylcholine receptor M2 (Cavia porcellus); experiment: Palpha towards Muscarinic acetylcholine receptor M2 in guinea pig using [3H]-AF-DX 384 as a radioligand
[3] = test system: Muscarinic acetylcholine receptor M2 (Cavia porcellus); experiment: Half-maximally reduction towards muscarinic 2 receptor in guinea pig using [3H]-AF-DX 384 as a radioligand
[4] = test system: Muscarinic acetylcholine receptor M2 (Cavia porcellus); experiment: Binding affinity towards Muscarinic acetylcholine receptor M2 in guinea pig using [3H]-NMS as a radioligand
[5] = test system: Muscarinic acetylcholine receptor M2 (Cavia porcellus); experiment: Emax dissociation towards Muscarinic acetylcholine receptor M2 in guinea pig using [3H]NMS as a radioligand
[6] = test system: Muscarinic acetylcholine receptor M2 (Cavia porcellus); experiment: Half-maximal reduction towards Muscarinic acetylcholine receptor M2 in guinea pig using [3H]NMS as a radioligand
[7] = test system: Muscarinic acetylcholine receptor M2 (Cavia porcellus); experiment: Emax dissociation towards Muscarinic acetylcholine receptor M2 in guinea pig using [3H]AF-DX 384 as a radioligand
[8] = test system: Muscarinic acetylcholine receptor M2 (Cavia porcellus); experiment: Binding affinity towards Muscarinic acetylcholine receptor M2 in guinea pig using [3H]-AF-DX 384 as a radioligand
[9] = target: T1, Muscarinic acetylcholine receptor M2 (Sus scrofa) (UniProt P06199); experiment: Emax dissociation towards Muscarinic acetylcholine receptor M2 in porcine heart using [3H]NMS as a radioligand
T1 sequence (whole entry): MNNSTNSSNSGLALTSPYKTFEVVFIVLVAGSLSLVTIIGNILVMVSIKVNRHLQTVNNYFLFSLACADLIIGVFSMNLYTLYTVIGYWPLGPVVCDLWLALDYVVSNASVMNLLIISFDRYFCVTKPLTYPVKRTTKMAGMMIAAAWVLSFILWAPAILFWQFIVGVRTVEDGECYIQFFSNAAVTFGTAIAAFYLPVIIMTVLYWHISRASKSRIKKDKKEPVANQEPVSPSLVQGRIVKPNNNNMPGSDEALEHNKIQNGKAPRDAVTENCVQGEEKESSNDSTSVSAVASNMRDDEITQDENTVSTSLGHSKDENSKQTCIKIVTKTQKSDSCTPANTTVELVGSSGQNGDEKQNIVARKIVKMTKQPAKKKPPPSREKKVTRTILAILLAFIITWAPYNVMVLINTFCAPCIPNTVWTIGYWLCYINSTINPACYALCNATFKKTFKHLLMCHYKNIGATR
How it was run: (§1)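 Dissociation assay at 37 °C on porcine cardiac membranes in Mg/Tris buffer, pH 7.3. Membranes were preincubated 30 min with 0.2 nM [3H]NMS, then dissociation was started with 1 μM atropine ± test compound and tracked for 120 min. Apparent dissociation rate constants k-1 against log concentration were fitted with a four-parameter logistic curve.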

[10] = target: T1, Muscarinic acetylcholine receptor M2 (Sus scrofa); experiment: Palpha towards Muscarinic acetylcholine receptor M2 in porcine heart using [3H]NMS as a radioligand
How it was run: (§2)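 Porcine heart membranes with 0.2 nM [3H]NMS at 37 °C in 3 mM MgHPO4 / 50 mM Tris-HCl, pH 7.3, and varying test-compound concentrations. Incubation was 120–360 min to reach equilibrium. Nonspecific binding was taken with 1 μM atropine. Bound label was filtered and counted. Curves were fitted to the ternary complex model of allosteric interaction. Three to four independent experiments.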

[11] = target: T1, Muscarinic acetylcholine receptor M2 (Sus scrofa); experiment: Half-maximal reduction towards Muscarinic acetylcholine receptor M2 in porcine heart using [3H]NMS as a radioligand
How it was run: as §1

[12] = target: T1, Muscarinic acetylcholine receptor M2 (Sus scrofa); experiment: Binding affinity towards Muscarinic acetylcholine receptor M2 in porcine heart using [3H]NMS as a radioligand
How it was run: as §2

Row | SMILES | Palpha [1] | Palpha [2] | pEC0.5,diss [3] | pKA [4] | Emax,diss [5] | pEC0.5,diss [6] | Emax,diss [7] | pKA [8] | Emax,diss [9] | Palpha [10] | pEC0.5,diss [11] | pKA [12]
1 | CCCN(CCC)CC1CCCCN1CCNC(=O)N1c2ccccc2C(=O)Nc2cccnc21 (stereo not given) |  |  |  |  |  |  |  |  | 100% | < -2 | 4.65 | 8.14
2 | CCCN(CCCN1C(=O)c2ccccc2C1=O)CC1CCCCN1CCNC(=O)N1c2ccccc2C(=O)Nc2cccnc21 (stereo not given) |  |  |  |  |  |  |  |  | 100% | 1.07 | 6.87 | 5.89
3 | CCCN(CCCCCC[N+](C)(C)CCCN1C(=O)c2ccccc2C1=O)CC1CCCCN1CCNC(=O)N1c2ccccc2C(=O)Nc2cccnc21 (stereo not given) |  |  |  |  |  |  |  |  | 100% | -0.58 | 6.78 | 6.83
4 | CCCN(CCCN1C(=O)CCC1=O)CC1CCCCN1CCNC(=O)N1c2ccccc2C(=O)Nc2cccnc21 (stereo not given) |  |  |  |  |  |  |  |  | 76% | -1.8 | 4.95 | 8.01
5 | CCCN(CCCCCCN1C(=O)c2ccccc2C1=O)CC1CCCCN1CCNC(=O)N1c2ccccc2C(=O)Nc2cccnc21 (stereo not given) |  |  |  |  |  |  |  |  | 100% | 0.05 | 6.75 | 6.71

Continued, values first:

Row | Palpha [1] | Palpha [2] | pEC0.5,diss [3] | pKA [4] | Emax,diss [5] | pEC0.5,diss [6] | Emax,diss [7] | pKA [8] | Emax,diss [9] | Palpha [10] | pEC0.5,diss [11] | pKA [12] | SMILES
6 | -1.03 | < -2 | 3.33 | 4.12 | 100% | 3.35 | 34% | 4.44 |  |  |  |  | CC[N+](C)(C)CCCN1C(=O)c2ccccc2C1=O
7 | -1.21 | < -2 | 3 | 3.95 | 100% | 3.21 | 25% | 4.51 |  |  |  |  | C[N+](C)(C)CCCN1C(=O)c2ccccc2C1=O
8 | -0.78 | < -2 | 2.98 | 3.55 | 90% | 3.76 | 73% | 4.1 |  |  |  |  | CCC[N+](C)(C)CCCN1C(=O)c2ccccc2C1=O
9 | -1.55 | -1.35 | 4.11 | 5.08 | 100% | 4.06 | 82% | 5.8 |  |  |  |  | CCCCCC[N+](C)(C)CCCN1C(=O)c2ccccc2C1=O
10 | -0.49 | -1.56 | 3.67 | 5.24 | 100% | 4.82 | 68% | 5.93 |  |  |  |  | C[N+](C)(CCCCCC[N+](C)(C)CCCN1C(=O)c2ccccc2C1=O)CCCN1C(=O)CCC1=O
